Measurements from ChEMBL document CHEMBL4808162, “Constraining the Side Chain of C-Terminal Amino Acids in Apelin-13 Greatly Increases Affinity, Modulates Signaling, and Improves the Pharmacokinetic Profile” (J Med Chem, 2021).

Tests used:
Apelin receptor [1] = molecular target: T1, Apelin receptor (Homo sapiens, UniProt P35414); test: Displacement of [125I] [NIe75,Tyr77]Pyr-apelin-13 from YFP-tagged human APJ receptor expressed in HEK293 cells incubated for 1 hr by gamma counting analysis; assay type: cell-based
T1 sequence (P35414 whole entry): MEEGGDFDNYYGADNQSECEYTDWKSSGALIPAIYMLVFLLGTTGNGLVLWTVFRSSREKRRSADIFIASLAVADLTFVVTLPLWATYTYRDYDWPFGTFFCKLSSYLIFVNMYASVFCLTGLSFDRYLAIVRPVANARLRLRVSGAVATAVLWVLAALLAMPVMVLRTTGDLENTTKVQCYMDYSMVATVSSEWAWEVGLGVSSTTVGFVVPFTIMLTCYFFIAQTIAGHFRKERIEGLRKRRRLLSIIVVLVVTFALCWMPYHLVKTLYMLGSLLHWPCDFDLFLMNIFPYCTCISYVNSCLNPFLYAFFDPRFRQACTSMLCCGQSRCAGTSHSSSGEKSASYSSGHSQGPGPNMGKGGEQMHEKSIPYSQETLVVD

Apelin receptor [2] = molecular target: T1, Apelin receptor; test: Agonist activity at human APJ receptor expressed in HEK293T cells co-expressing Galphai1 RlucII assessed as dissociation of Galphai1 from Gbetta/gamma subunit measured using coelenterazine luciferase substrate incubated for 5 mins by BRET assay; assay type: functional, cell-based, HEK293
Apelin receptor [3] = molecular target: T1, Apelin receptor; test: Agonist activity at human APJ receptor expressed in HEK293T cells co-expressing PDZ-Rho-Gef-RLucll and rGFP-CAAX assessed as induction of recruitment of Galpha12 to cell membrane using coelenterazine luciferase substrate incubated for 5 mins by BRET assay; assay type: functional, cell-based, HEK293
Apelin receptor [4] = molecular target: T1, Apelin receptor; test: Agonist activity at human APJ receptor expressed in HEK293 cells co-expressing Rlucll-beta-arrestin2 assessed as induction of beta-arrestin2 recruitment to receptor incubated for 30 mins by BRET assay; assay type: functional, cell-based
[5] = Stability in Sprague-Dawley rat plasma assessed as half life measured up to 24 hrs by UPLC-MS analysis; assay type: ADME, cell-free
Outline: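 Peptide (6 μL of 1 mM aqueous solution) incubated with 27 μL male Sprague-Dawley rat plasma at 37 °C. Time points 0, 1, 2, 4, 7, 24 h, or 0–120 min for labile peptides. Reaction quenched with acetonitrile-ethanol containing N,N-dimethylbenzamide internal standard, filtered, then UPLC-MS. t1/2 from one-phase exponential decay; at least three experiments.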

Compound	Ki (Apelin receptor [1]) [nM]	EC50 (Apelin receptor [2]) [nM]	EC50 (Apelin receptor [3]) [nM]	EC50 (Apelin receptor [4]) [nM]	half-life [5] [h]	Ki (Apelin receptor [1]; hek293) [nM]	EC50 (Apelin receptor [2]; hek293) [nM]	EC50 (Apelin receptor [3]; hek293) [nM]	EC50 (Apelin receptor [4]; hek293) [nM]
CCCC[C@H](NC(=O)[C@@H]1CCCN1C(=O)CNC(=O)[C@H](CCCCN)NC(=O)[C@H](Cc1cnc[nH]1)NC(=O)[C@H](CO)NC(=O)[C@H](CC(C)C)NC(=O)[C@H](CCCNC(=N)N)NC(=O)[C@@H]1CCCN1C(=O)[C@H](CCCNC(=N)N)NC(=O)[C@@H]1CCC(=O)N1)C(=O)N1CCC[C@H]1C(=O)N1Cc2cc(OCc3ccccc3)ccc2C[C@@H]1C(=O)O	0.19	3.4	22	45					
CCCC[C@H](NC(=O)[C@@H]1CCCN1C(=O)CNC(=O)[C@H](CCCCN)NC(=O)[C@H](Cc1cnc[nH]1)NC(=O)[C@H](CO)NC(=O)[C@H](CC(C)C)NC(=O)[C@H](CCCNC(=N)N)NC(=O)[C@@H]1CCCN1C(=O)[C@H](CCCNC(=N)N)NC(=O)[C@@H]1CCC(=O)N1)C(=O)N1Cc2ccccc2C[C@@H]1C(=O)N[C@@H](Cc1ccccc1)C(=O)O	9.7	9.6	67	142					
CCCC[C@H](NC(=O)[C@@H]1CCCN1C(=O)CNC(=O)[C@H](CCCCN)NC(=O)[C@H](Cc1cnc[nH]1)NC(=O)[C@H](CO)NC(=O)[C@H](CC(C)C)NC(=O)[C@H](CCCNC(=N)N)NC(=O)[C@@H]1CCCN1C(=O)[C@H](CCCNC(=N)N)NC(=O)[C@@H]1CCC(=O)N1)C(=O)N[C@H](Cc1cccc2ccccc12)C(=O)N1Cc2ccccc2C(C)(C)C1C(=O)O (some centres not stated)	0.16	4.1	10	34	6.3				
CCCC[C@H](NC(=O)[C@@H]1CCCN1C(=O)CNC(=O)[C@H](CCCCN)NC(=O)[C@H](Cc1cnc[nH]1)NC(=O)[C@H](CO)NC(=O)[C@H](CC(C)C)NC(=O)[C@H](CCCNC(=N)N)NC(=O)[C@@H]1CCCN1C(=O)[C@H](CCCNC(=N)N)NC(=O)[C@@H]1CCC(=O)N1)C(=O)N1CCC[C@H]1C(=O)N[C@H](Cc1cc(C2CCCC2)c(O)c(C2CCCC2)c1)C(=O)O	1.6	16	111	361					
CCCC[C@H](NC(=O)[C@@H]1CCCN1C(=O)CNC(=O)[C@H](CCCCN)NC(=O)[C@H](Cc1cnc[nH]1)NC(=O)[C@H](CO)NC(=O)[C@H](CC(C)C)NC(=O)[C@H](CCCNC(=N)N)NC(=O)[C@@H]1CCCN1C(=O)[C@H](CCCNC(=N)N)NC(=O)[C@@H]1CCC(=O)N1)C(=O)N[C@@H](Cc1cccc2ccccc12)C(=O)N[C@@H](Cc1ccccc1)C(=O)O					0.4	0.12	4.4	9.2	41
CCCC[C@H](NC(=O)[C@@H]1CCCN1C(=O)CNC(=O)[C@H](CCCCN)NC(=O)[C@H](Cc1cnc[nH]1)NC(=O)[C@H](CO)NC(=O)[C@H](CC(C)C)NC(=O)[C@H](CCCNC(=N)N)NC(=O)[C@@H]1CCCN1C(=O)[C@H](CCCNC(=N)N)NC(=O)[C@@H]1CCC(=O)N1)C(=O)N1CCC[C@H]1C(=O)N[C@H](C(=O)O)C(C)c1ccccc1 (some centres not stated)	0.37	1	108	40					
CCCC[C@H](NC(=O)[C@@H]1CCCN1C(=O)CNC(=O)[C@H](CCCCN)NC(=O)[C@H](Cc1cnc[nH]1)NC(=O)[C@H](CO)NC(=O)[C@H](CC(C)C)NC(=O)[C@H](CCCNC(=N)N)NC(=O)[C@@H]1CCCN1C(=O)[C@H](CCCNC(=N)N)NC(=O)[C@@H]1CCC(=O)N1)C(=O)N1CCC[C@H]1C(=O)N[C@H](Cc1cccc(OCc2ccccc2)c1)C(=O)O						0.46	3.8	45	106
CCCC[C@H](NC(=O)[C@@H]1CCCN1C(=O)CNC(=O)[C@H](CCCCN)NC(=O)[C@H](Cc1cnc[nH]1)NC(=O)[C@H](CO)NC(=O)[C@H](CC(C)C)NC(=O)[C@H](CCCNC(=N)N)NC(=O)[C@@H]1CCCN1C(=O)[C@H](CCCNC(=N)N)NC(=O)[C@@H]1CCC(=O)N1)C(=O)N[C@H](Cc1ccc2ccccc2c1)C(=O)N1Cc2ccccc2C[C@@H]1C(=O)O	0.37	4.3		94					
CCCC[C@H](NC(=O)[C@@H]1CCCN1C(=O)CNC(=O)[C@H](CCCCN)NC(=O)[C@H](Cc1cnc[nH]1)NC(=O)[C@H](CO)NC(=O)[C@H](CC(C)C)NC(=O)[C@H](CCCNC(=N)N)NC(=O)[C@@H]1CCCN1C(=O)[C@H](CCCNC(=N)N)NC(=O)[C@@H]1CCC(=O)N1)C(=O)N1CCC[C@H]1C(=O)N[C@H]1Cc2c([nH]c3ccccc23)CN(CC(=O)O)C1=O	4.3	6.8	481	311					
